# Most compounds without a hit are left out; they make up all but 4.3% or so of the library.
# TAAR1 antagonist: human TAAR1 antagonism; 360,000 tested, 1.5% active; inhibition, % at 3 µM; CHO RD-HGA16 TAAR1, Fluo-8 calcium fluorescence, antagonist; AID 624466; Q96RJ0;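 active = inhibition above a per-plate cutoff, the mean inhibition of test compounds on that plate plus 3 SD, cut at about 49% in these data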;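 note: 0% = DMSO plus EC80 beta-PEA response and 100% = DMSO alone without agonist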
# Target sequence (Q96RJ0 whole entry, looked up): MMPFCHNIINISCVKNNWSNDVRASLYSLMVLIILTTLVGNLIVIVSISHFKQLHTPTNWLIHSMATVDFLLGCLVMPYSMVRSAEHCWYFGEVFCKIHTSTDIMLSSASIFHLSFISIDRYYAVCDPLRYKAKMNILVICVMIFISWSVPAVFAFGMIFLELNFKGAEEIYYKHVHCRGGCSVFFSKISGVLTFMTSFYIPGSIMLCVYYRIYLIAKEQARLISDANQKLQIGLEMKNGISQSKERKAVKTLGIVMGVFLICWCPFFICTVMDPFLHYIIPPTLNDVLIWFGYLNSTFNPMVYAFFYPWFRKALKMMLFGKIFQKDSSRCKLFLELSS
#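 Test system: CHO RD-HGA16 cells bearing hTAAR1 | Reagent: β-PEA, EC80 | Compound dosing: 3 µM, single point | Schedule: Dye loading 75 min at 37 °C, then 30 min room temperature | Signal: Calcium fluorescence with Fluo-8 | Evaluation: Percent inhibition of PEA-evoked calcium signal, max/basal emission ratio | Control set: DMSO-only wells and EC80 β-PEA-stimulated wells | Repeats: Singlicate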
# OX1R antag-1: antagonists of human orexin 1 receptor (OX1R); O43613; OX1R-expressing cells, FRET antagonist read-out; inhibition, % at 6.6 µM; 330,000 tested, 1.8% active; AID 485270; in the data active = inhibition mostly above about 38%, no sharp cut-off; inactive = mostly below about 40%;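 note: 0% = agonist challenge alone and 100% = reference antagonist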
# OX1R antag-2: human HCRTR1 antagonism | 330,000 tested, 0.43% active | O43613 | AID 434989 | CHO/OX1R cells, Fluo-8 calcium fluorescence, orexin A | inhibition, % at 5 µM;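 active = inhibition above its plate's threshold, mean inhibition of all tested compounds on the plate plus 3 SD, cut at about 37% in these data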;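 note: 0% = orexin A challenge wells and 100% = SB-334867-A antagonist wells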
# CHO parental Ca: counter-screen for OX1R antagonists: effect in parental CHO cells. inhibition, % at 5.6 µM. parental CHO-K1, ATP-induced calcium, Fluo-8 fluorescence. 330,000 tested, 0.63% active;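 active = inhibition above that plate's mean sample inhibition plus 3 SD, cut at about 26% in these data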;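 note: 0% = ATP-challenged DMSO wells and 100% = DMSO wells without ATP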
#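 Material – parental CHO cells · Reagent – ATP stimulus · Compound – single nominal dose of 5.6 µM per compound · Detection – Fluo-8 fluorescence · Read-out basis – percent inhibition of calcium signal · Controls – ATP-challenged DMSO wells low, unchallenged DMSO wells high · Repeats – no replicates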
# TAAR1 agonist: agonists of human TAAR1. Q96RJ0. CHO RD-HGA16 TAAR1, Fluo-8 calcium fluorescence; vehicle wells 0%, saturating PEA agonist 100%. activation, % at 3 µM. 360,000 tested, 0.99% active. AID 624467;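 active = activation above the mean activation of all test compounds in the run plus 3 SD, cut at about 38% in these data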
#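 Signal – calcium-sensitive Fluo-8 signal, excitation 470-495, emission 515-575 nm · System – RD-HGA16 (CHO) cells co-expressing Gα16 and hTAAR1 · Incubation – 17-24 h seeding, 75 min 37 °C dye, 30 min RT · Compound dosing – 3 µM single concentration · Repeats – no replicates (n 1)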
# GalR3 antagonist: antagonists of human GalR3; HEK293 GalR3-CNG cAMP membrane potential fluorescence; galR3 body fused to GalR1 C-terminus; 360,000 tested, 0.44% active; O60755; inhibition, % at 3 µM;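 active = inhibition above the screen-wide average plus 3 SD, cut at about 13% in these data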;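 note: forskolin and galanin both at EC90 stimulate the cells; cAMP rise reported by CNG channel membrane potential dye signal; 0% = forskolin plus galanin with DMSO and 100% = forskolin alone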
# Target sequence (O60755 1-299 limits assumed): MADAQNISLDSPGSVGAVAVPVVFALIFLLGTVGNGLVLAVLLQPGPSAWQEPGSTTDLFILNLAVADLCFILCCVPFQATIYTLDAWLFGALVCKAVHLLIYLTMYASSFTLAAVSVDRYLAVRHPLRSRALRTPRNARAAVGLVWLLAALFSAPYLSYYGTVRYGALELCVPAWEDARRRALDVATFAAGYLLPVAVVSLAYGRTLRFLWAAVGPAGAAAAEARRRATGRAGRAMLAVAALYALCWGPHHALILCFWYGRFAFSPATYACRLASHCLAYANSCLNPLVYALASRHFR
# * hit, by the source's call; x = no result given.
SMILES,TAAR1 antagonist,OX1R antag-1,OX1R antag-2,CHO parental Ca,TAAR1 agonist,GalR3 antagonist
CSc1nsc(N/N=C/c2ccc3c(c2)OCO3)c1C#N,16,41*,8,12,6,-2
CC(C)CCN1C(=O)c2ccccc2C1c1nnnn1Cc1ccccc1 (stereo not drawn),21,x,x,x,8,-2
CCCCNC(=O)C[C@H]1C[C@@]2(C(=O)OC)C(=C[C@H](COCc3ccccc3)O[C@@H]2C)N(Cc2ccc3c(c2)OCO3)C1=O,-10,x,x,x,0,-3
COCCCNC(=O)c1oc2ccc(S(=O)(=O)N3CCOCC3)cc2c1C,6,3,3,5,7,-7
O=C(Nc1nc2cc3c(cc2s1)OCCO3)c1cccs1,-7,66*,12,7,3,1
CC1(C(=O)NS(=O)(=O)c2cccc(C#N)c2)CCN1C(=O)Cc1ccccc1Cl (stereo not drawn),-19,x,x,x,4,-6
O=C(NCCCN1CCOCC1)/C(=C/c1ccc(-c2cccc([N+](=O)[O-])c2)o1)NC(=O)c1ccccc1,0,x,x,x,1,-7
COc1ccc(NC(=O)CN(C)CC(=O)Nc2cccc(F)c2)cc1S(=O)(=O)N1CCCCC1,13,x,x,x,6,-4
Cc1cc2oc(=O)ccc2cc1[N+](=O)[O-],0,15,-16,-8,11,-5
COc1ccc(S(=O)(=O)N(Cc2cccs2)C2CCCC2)cc1,0,44,54*,44*,12,2
Cc1ccc(C(C(=O)NCc2ccc(F)cc2)N(CCCO)C(=O)C2COc3ccccc3O2)o1 (stereo not drawn),52*,11,-41,-11,16,-6
O=[N+]([O-])c1cc(Br)c(Nc2ccccc2)c([N+](=O)[O-])c1,-1,50*,17,16,4,-4
COc1ccc(-c2coc3c(C(=O)Nc4cc(OC)c(OC)c(OC)c4)cccc23)c(C)c1,63*,x,x,x,1,-8
CCOCCc1nnc(NC(=O)Cc2ccc(Br)cc2)s1,-12,7,-7,-1,46*,-2
Cc1cnc(NC(=O)Nc2ccc(Cl)cc2)s1,21,23,-4,0,40*,-11
Cc1ccc(CSc2ccc3nnc(-c4cccnc4)n3n2)cc1,38,6,-12,-19,13,-11
COc1cc(OC)nc(Nc2nc(C(N)Cc3ccc(C(F)(F)F)cc3)cs2)n1 (stereo not drawn),34,x,x,x,53*,-6
N#Cc1ccc(NCC(=O)Nc2ccc(S(=O)(=O)N3CCCCC3)cc2)cc1,21,-3,14,5,39*,-5
COCc1ccc(C(=O)N2CCCC(N3CCN(c4cccc(Cl)c4)CC3)C2)s1 (stereo not drawn),-20,x,x,x,1,-8
Cc1cc(F)ccc1C(O)c1ncc(-c2cccc(OCc3ccccc3)c2)[nH]1 (stereo not drawn),16,x,x,x,1,-2
NC(=O)c1c(NC(=O)c2ccncc2)sc2c1CCCC2,-4,20,-30,-11,9,-6
COCCNC(=O)C1(C)CCN(C(=O)c2cc(C(C)(C)C)nn2C)C1 (stereo not drawn),1,x,x,x,0,-4
COc1ccc(OC)c(S(=O)(=O)N/N=C(/C)c2ccc3c(c2)OCO3)c1,-15,x,x,x,0,-3
O=C(Nn1c(O)c(C=C2N=c3ccccc3=N2)sc1=S)c1cccc(Cl)c1,52*,14,-4,-6,31,-4
Nc1nonc1C(=O)NCCN=Cc1ccccc1O,18,6,-7,0,9,-3
SMILES,TAAR1 antagonist,OX1R antag-1,OX1R antag-2,CHO parental Ca,TAAR1 agonist,GalR3 antagonist
O=C(Nc1ccccc1)Nc1ccccc1NS(=O)(=O)c1cccs1,26,30,-26,1,16,-5
Cc1nn(-c2ccccc2)c(N2CCCC2)c1/C=N/NC(=O)c1ccccc1O,19,28,-10,-16,8,-4
Cn1c(N2CCN(C(c3ccccc3)c3ccccc3)CC2)nc2ccccc21,50*,25,-56,-12,1,-6
O=C(CCn1cnnn1)Nc1cccc(F)c1,-10,15,1,-2,1,-3
CCOC(=O)/C(=C\c1ccc([N+](=O)[O-])o1)NC(=O)c1ccccc1,x,43*,-27,-17,x,x
COCCNC(=O)C1(C)CCCN(Cc2sc(C)nc2C)C1 (stereo not drawn),-4,x,x,x,3,-6
Cc1cc(C)n2nc(C(=O)N/N=C/c3cccs3)nc2n1,-7,35*,-19,-3,0,-9
CC(=O)Nc1ccc(NC(=O)C(NS(=O)(=O)c2cccc3nsnc23)C(C)C)cc1 (stereo not drawn),-29,56*,-25,-12,4,-7
O=C(CC(=O)c1ccccc1)CC(O)(C=Cc1ccccc1)c1ccccc1 (stereo not drawn),51*,x,x,x,7,-6
CCN(Cc1ccccc1)C(=O)Cn1c(=O)n(CC(=O)NCc2ccco2)c(=O)c2sccc21,12,52*,-1,-4,3,-5
CCOc1ccccc1OCC(=O)OCC(=O)c1c(N)n(CC(C)C)c(=O)n(C)c1=O,37,15,35,2,22,0
COc1ccc(NC(=O)c2cc(-c3cc(C)c(C)cc3O)n[nH]2)c(OC)c1,-12,13,-24,1,3,-11
COc1ccc(C(=O)CCc2ccccc2)cc1,2,-8,-8,-9,3,-5
O=C(/C=C/c1ccc(OC(F)F)cc1)Nc1cccc(S(=O)(=O)NC2=NCCCCC2)c1,62*,34,-18,-14,12,-2
CC(C)(C)c1ccc(C(=O)CCC(=O)OCC(=O)NCCc2ccc(S(N)(=O)=O)cc2)cc1,62*,7,35,24,24,-7
COc1ccc(N2C(=O)C3CCCN3C2c2cccc(OC)c2OC)cc1 (stereo not drawn),-28,14,-13,-10,0,4
COc1ccc(NC2CCCN(C(=O)c3cn(C)c4ccccc34)C2)cc1 (stereo not drawn),-36,38*,-6,-20,-1,3
Cc1cc(NC(=O)CCC(=O)N(c2ccccc2)C(C)C(=O)NC2CCCC2)no1 (stereo not drawn),-5,12,-16,-29,2,-1
CCC(CC)c1nnc(NC(=O)Cc2ccccc2[N+](=O)[O-])s1,-9,4,-8,-14,49*,4

# Source: PubChem BioAssay
